This passage reports EC50 and Activity results from ChEMBL document CHEMBL4177720, “Towards smart biocide-free anti-biofilm strategies: Click-based synthesis of cinnamide analogues as anti-biofilm compounds against marine bacteria” (Bioorg Med Chem Lett, 2018).

Usually pEC50 stands for the EC50 on a negative log10 scale, so that one unit is a factor of ten.

The structures appear in SMILES notation. pEC50: −log10 of the molar value.

Data set [1] has as its system Paracoccus sp. The data set is described as follows: Anti-biofilm activity against Paracoccus sp. 4M6 assessed as inhibition of bacterial adhesion incubated for 15 hrs at 20 degC by Syto 61 dye based fluorimetric assay. The format is functional. To be noted: Paracoccus sp. (in: a-proteobacteria), 4M6, 15 h. The method, boiled down:
(§1)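 Cells were grown in VNSS at 20°C to stationary phase, centrifuged, and resuspended in artificial sea water (ASW) to OD600 0.2-0.4. Suspension (100 µL) plus 100 µL diluted compound, in triplicate, with ASW-only adhesion control, was held 15 h at 20°C. After three 36 g/L NaCl washes, adhered cells were stained 10 min at room temperature with 40 µmol/L Syto 61. Fluorescence read at ex 615/em 670 nm; EC50 from dose-response fit.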

Data set [2] relates to Pseudoalteromonas ulvae. The data set is described as follows: Anti-biofilm activity against Pseudoalteromonas ulvae TC14 assessed as inhibition of bacterial adhesion incubated for 15 hrs at 20 degC by Syto 61 dye based fluorimetric assay. The format is functional, organism-based. To be noted: TC14, 15 h. The method, boiled down:
as §1

Data set [3] relates to Pseudoalteromonas lipolytica. The data set is described as follows: Anti-biofilm activity against Pseudoalteromonas lipolytica TC8 assessed as inhibition of bacterial adhesion incubated for 15 hrs at 20 degC by Syto 61 dye based fluorimetric assay. It counts as functional, organism-based. The note with it: TC8, 15 h. The method in brief: as §1
The subject of data set [4] is Pseudoalteromonas ulvae. The data set is described as follows: Effect on cell growth of Pseudoalteromonas ulvae TC14 at 100 uM measured every hr during 6 hrs by turbidity (OD600) measurement.
The test system of data set [5] is Pseudoalteromonas ulvae. The data set is described as follows: Effect on cell viability of Pseudoalteromonas ulvae TC14 at 100 uM measured every hr during 6 hrs by resazurin based assay. The format is organism-based. The method, boiled down: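 Exponential-phase cells (VNSS, 20°C, 120 rpm) were resuspended in VNSS to OD600 0.1. 20 µL inoculated into 180 µL compound in VNSS, triplicate, at 100 µM, with solvent and medium controls. OD600 was read hourly for 6 h. Resazurin (50 µM) was then added, and fluorescence after 2 h gave percent viability versus untreated.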
A general note: Alamar Blue is a resazurin reagent that responds to reducing activity.

In the case of `COc1cccc(-n2cc(C(=O)NCCc3ccc(OC)c(OC)c3)nn2)c1`, the negative-log EC50 (pEC50) is 3.81 in data set [1], 4.13 in data set [2] and less than 3.52 in data set [3].
Take `COc1ccc(-n2cc(C(=O)NCCc3ccc(OC)c(OC)c3)nn2)cc1`: the Activity entry in data set [4] and in data set [5] was “Non-Toxic” in each case. Moreover, the pEC50 is 3.79 in data set [1], 4.26 in data set [2] and less than 3.52 in data set [3].
Regarding `COc1cccc(-n2cc(C(=O)NCCc3ccc(O)cc3)nn2)c1`, the pEC50 is less than 3.52 in data set [1], 3.69 in data set [2] and 3.56 in data set [3].
Consider `COc1cccc(CCNC(=O)c2cn(-c3cccc(OC)c3)nn2)c1`, for which the figures for the pEC50 in data set [1], in data set [2] and in data set [3] were 3.65, 4.09 and less than 3.52, respectively.
Consider `COc1ccc(CCNC(=O)c2cn(-c3ccc(OC)cc3)nn2)cc1`, for which the Activity entry in data set [4] and in data set [5] was “Non-Toxic” in each case. Moreover, the pEC50 was 3.59 in data set [1], 4.95 in data set [2] and less than 3.52 in data set [3].
As to `O=C(/C=C/c1ccc(O)cc1)NCCc1ccc(O)cc1` [N-P-COUMAROYL TYRAMINE], the pEC50 in data set [1] is less than 3.52; in data set [2], 4.12; in data set [3], less than 3.52.
Consider `COc1ccc(-n2cc(C(=O)NCCc3cccc(OC)c3)nn2)cc1`, for which the Activity entry in data set [4] is “Non-Toxic”. In addition, the results for the pEC50 in data set [1], in data set [2] and in data set [3] were 3.67, 4.28 and 3.85, respectively.
`CC1(C)S[C@@H]2[C@H](NC(=O)[C@H](N)c3ccccc3)C(=O)N2[C@H]1C(=O)O` [AMPICILLIN]: in data set [5], the Activity result is “Toxic”.
On to `COc1ccc(-n2cc(C(=O)NCCc3ccc(O)cc3)nn2)cc1`, for which the pEC50 in data set [1] is 3.66; in data set [2], 3.94; in data set [3], less than 3.52.
Consider `COc1ccc(CCNC(=O)c2cn(-c3cccc(OC)c3)nn2)cc1`, for which the Activity result in data set [4] and in data set [5] was “Non-Toxic” in each case. For the same compound, the pEC50 in data set [1] was 3.67; in data set [2], 4.94; in data set [3], less than 3.52.
